The values below come from ChEMBL document CHEMBL3603837, “Indole Glucocorticoid Receptor Antagonists Active in a Model of Dyslipidemia Act via a Unique Association with an Agonist Binding Site” (J Med Chem, 2015).

Calls of active or inactive are those of the source. No cut-off for these calls is given here.

For test [1], the target named is T1, Estrogen receptor (Homo sapiens) (UniProt P03372).
T1 sequence (whole entry): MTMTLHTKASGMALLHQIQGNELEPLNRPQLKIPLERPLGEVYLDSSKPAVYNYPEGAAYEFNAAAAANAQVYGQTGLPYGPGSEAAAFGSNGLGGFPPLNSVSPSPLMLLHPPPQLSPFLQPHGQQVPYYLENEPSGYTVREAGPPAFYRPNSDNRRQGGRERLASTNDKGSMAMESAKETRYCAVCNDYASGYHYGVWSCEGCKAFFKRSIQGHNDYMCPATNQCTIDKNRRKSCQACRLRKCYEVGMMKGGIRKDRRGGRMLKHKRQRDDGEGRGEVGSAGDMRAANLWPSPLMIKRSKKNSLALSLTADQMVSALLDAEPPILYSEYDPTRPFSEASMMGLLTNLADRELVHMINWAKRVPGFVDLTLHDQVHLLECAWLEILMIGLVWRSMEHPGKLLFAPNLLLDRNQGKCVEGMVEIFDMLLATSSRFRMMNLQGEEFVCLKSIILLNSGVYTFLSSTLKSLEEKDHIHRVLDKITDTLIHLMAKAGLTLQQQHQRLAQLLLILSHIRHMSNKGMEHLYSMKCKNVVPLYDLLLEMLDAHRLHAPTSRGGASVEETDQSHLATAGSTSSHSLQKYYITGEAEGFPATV
In words: Binding affinity to human estrogen receptor expressed in HEK293 cells by scintillation counting based radioligand competition binding assay. The class given is cell-based.

Test [2] has as its target T2, Glucocorticoid receptor (Homo sapiens) (UniProt P04150).
T2 sequence (whole entry): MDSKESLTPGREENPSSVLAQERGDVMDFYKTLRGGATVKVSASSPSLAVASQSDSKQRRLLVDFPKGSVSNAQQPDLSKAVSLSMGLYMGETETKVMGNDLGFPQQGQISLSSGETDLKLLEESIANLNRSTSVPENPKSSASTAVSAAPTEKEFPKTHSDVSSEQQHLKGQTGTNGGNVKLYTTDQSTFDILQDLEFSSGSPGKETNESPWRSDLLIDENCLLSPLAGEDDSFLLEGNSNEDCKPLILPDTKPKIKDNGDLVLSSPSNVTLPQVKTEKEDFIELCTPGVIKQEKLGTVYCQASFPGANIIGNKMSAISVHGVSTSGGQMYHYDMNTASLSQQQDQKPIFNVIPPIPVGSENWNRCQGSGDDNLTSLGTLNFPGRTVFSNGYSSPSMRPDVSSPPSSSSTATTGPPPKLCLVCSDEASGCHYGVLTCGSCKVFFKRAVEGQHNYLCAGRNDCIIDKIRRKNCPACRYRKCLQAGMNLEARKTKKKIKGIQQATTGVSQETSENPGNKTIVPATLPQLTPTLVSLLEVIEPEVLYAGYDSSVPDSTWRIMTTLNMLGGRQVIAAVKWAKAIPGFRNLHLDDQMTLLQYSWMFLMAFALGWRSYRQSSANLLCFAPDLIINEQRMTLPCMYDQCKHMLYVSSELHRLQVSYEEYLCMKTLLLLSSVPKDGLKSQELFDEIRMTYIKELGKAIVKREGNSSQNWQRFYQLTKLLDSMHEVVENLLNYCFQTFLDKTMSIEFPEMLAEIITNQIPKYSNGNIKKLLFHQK
In words: Displacement of [3H]-dexamethasone from human glucocorticoid receptor expressed in HEK293 cells at 10 uM by scintillation counting based radioligand competition binding assay. In kind it is cell-based. The method, boiled down: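 Competition binding with 0.3 nM [3H]-dexamethasone and 20 μg 293-GR lysate per well; nonspecific binding defined with 0.5 μM dexamethasone. Incubated overnight at 4 °C, free ligand removed with charcoal–dextran, then scintillation counting. Percent inhibition at 10 μM was calculated.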

For test [3], the system named is Syrian golden hamster. As to the kind of experiment: Increase in HDL level in high fat and high cholesterol diet fed Syrian golden hamster at 30 mg/kg, po qd for 14 days. In kind it is functional, Mesocricetus auratus. Put shortly:
(§1)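 Groups of Syrian golden hamsters (n = 6) kept on a high fat, high cholesterol diet for 14 days, dosed orally at 30 mg/kg once daily. Plasma HDL and LDL compared against untreated HFHC controls; mean with standard errors.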

In test [4] the test system is Syrian golden hamster. As to the kind of experiment: Reduction in LDL level in high fat and high cholesterol diet fed Syrian golden hamster at 30 mg/kg, po qd for 14 days. The class given is functional. Conditions: Mesocricetus auratus, 336 h. Put shortly: as §1
Test [5] deals with T3, Mineralocorticoid receptor (Homo sapiens, UniProt P08235).
T3 sequence (P08235 whole entry): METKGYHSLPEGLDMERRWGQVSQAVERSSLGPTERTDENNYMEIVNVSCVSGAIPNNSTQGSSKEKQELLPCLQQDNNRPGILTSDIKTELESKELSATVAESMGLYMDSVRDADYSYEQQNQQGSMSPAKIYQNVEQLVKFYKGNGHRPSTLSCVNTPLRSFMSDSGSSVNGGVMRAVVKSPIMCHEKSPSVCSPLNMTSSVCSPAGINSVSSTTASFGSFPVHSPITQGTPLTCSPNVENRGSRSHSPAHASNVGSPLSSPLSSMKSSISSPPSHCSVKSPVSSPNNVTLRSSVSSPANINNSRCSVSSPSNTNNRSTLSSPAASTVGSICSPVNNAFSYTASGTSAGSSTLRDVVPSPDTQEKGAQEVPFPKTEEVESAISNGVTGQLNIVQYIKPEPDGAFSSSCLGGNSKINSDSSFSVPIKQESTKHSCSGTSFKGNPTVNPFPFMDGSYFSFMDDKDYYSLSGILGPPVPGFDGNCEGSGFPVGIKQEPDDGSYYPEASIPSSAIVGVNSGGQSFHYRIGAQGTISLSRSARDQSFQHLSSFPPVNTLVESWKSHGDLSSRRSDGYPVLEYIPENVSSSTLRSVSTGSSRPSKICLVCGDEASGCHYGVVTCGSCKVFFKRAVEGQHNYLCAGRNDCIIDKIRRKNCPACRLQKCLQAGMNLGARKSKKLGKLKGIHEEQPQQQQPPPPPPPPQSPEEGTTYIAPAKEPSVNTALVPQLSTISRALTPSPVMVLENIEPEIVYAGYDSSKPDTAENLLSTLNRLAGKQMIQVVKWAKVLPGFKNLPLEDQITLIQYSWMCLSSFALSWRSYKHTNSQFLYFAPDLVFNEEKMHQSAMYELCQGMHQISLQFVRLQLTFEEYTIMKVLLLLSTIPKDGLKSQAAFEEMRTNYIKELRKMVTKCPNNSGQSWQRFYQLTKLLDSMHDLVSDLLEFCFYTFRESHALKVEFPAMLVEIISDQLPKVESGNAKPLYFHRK
In words: biochemical.

Another test deals with T4, Androgen receptor (Homo sapiens, UniProt P10275).
T4 sequence (P10275 whole entry): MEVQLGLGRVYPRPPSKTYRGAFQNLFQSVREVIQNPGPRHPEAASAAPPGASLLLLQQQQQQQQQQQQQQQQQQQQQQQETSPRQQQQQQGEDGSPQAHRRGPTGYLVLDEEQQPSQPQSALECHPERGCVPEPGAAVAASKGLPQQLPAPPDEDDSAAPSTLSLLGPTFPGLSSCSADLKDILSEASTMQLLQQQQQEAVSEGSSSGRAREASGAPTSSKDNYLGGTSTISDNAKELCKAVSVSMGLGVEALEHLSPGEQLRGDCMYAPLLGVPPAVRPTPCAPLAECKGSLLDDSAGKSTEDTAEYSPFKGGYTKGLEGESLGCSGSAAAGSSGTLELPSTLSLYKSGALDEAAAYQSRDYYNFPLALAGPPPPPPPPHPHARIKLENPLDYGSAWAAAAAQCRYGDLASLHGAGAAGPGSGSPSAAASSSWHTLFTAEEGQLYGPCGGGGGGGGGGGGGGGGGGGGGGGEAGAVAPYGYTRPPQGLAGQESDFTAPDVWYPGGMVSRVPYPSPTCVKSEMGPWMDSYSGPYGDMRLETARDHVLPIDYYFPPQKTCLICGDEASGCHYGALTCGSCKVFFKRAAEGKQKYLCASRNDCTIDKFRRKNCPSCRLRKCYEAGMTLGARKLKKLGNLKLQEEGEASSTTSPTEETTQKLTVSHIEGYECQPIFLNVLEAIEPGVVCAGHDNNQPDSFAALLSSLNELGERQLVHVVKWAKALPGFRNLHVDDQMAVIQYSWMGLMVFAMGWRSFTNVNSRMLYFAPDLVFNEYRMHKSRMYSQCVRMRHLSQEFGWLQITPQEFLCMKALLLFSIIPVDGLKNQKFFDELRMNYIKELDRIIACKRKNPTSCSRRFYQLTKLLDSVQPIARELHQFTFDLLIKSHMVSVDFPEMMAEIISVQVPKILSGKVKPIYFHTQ
In words: biochemical.

As for `COc1ccc(-c2c[nH]c3c(NS(C)(=O)=O)cccc23)cc1F`, the result in test [1] was inactive.
Consider `Cc1[nH]c2ccccc2c1-c1ccccc1`, for which the result in test [2] and in test [1] was inactive.
`CC#C[C@]1(O)CC[C@H]2[C@@H]3CCC4=CC(=O)CCC4=C3[C@@H](c3ccc(N(C)C)cc3)C[C@@]21C` [MIFEPRISTONE] had an Activity with Syrian golden hamster [3] of 35%. Besides, the outcome in test [1] was inactive. This compound had an inhibition in vivo at 30 mg/kg with Syrian golden hamster [4] of 43%.
Regarding `COc1cc(F)ccc1-c1c(CN(C)Cc2ccccc2)[nH]c2c([N+](=O)[O-])cc(C(C)C)cc12`, the outcome in test [2] and in test [1] was inactive.
As to `COc1ccc(F)cc1-c1c[nH]c2c(NC(C)=O)cccc12`, the figures for the Ki (in test [5]; at Androgen receptor) were 6.53 µM and 6.12 µM, respectively. Further, the result in test [1] was inactive.
